Experimental data from ChEMBL document CHEMBL3860048 (J Med Chem, 2016).
Calls of active or inactive are those of the source. The calls are words filed in the database; no cut-off is given here. Where a SMILES comes first, the peptide text is derived from it. [ ]: non-standard residue; d: D form. Phe(3-F) = N[C@@H](Cc1cccc(F)c1)C(=O)O; Arg(Me) = CNC(=N)NCCC[C@H](N)C(=O)O; Hyp = O=C(O)[C@@H]1C[C@@H](O)CN1; azaGly = NNC(=O)O

How the values were obtained:
[1] = system: Rattus norvegicus; assay: Inhibition of testosterone levels in Crl:CD(SD) rat plasma assessed as plasma testosterone level <0.04 ng/ml at 30 pmol/hr, sc administered as continuous dosing through alzet osmotic pump for 1 week by radio-immunoassay; assay type: functional, organism-based
Summary of the method: (§1)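 Peptide dissolved in 50% DMSO at 3, 10, 30 or 100 µM, loaded into ALZET osmotic pumps for 3 to 100 pmol/h. Pumps implanted sc in 5 Crl:CD(SD) male rats. Plasma testosterone measured by RIA after 1 or 4 weeks. Values below the 0.04 ng/mL detection limit were treated as 0.04. Count of rats below the limit.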

[2] = AUC (0 to 24 hrs) in Sprague-Dawley rat plasma at 1 mg/kg, sc by LC/MS analysis; assay type: ADME, organism-based; parameters: dose 1 mg/kg, time < 24 hr, route subcutaneous
Summary of the method: (§2)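 Single subcutaneous 1 mg/kg dose to SD rats (n=3 per group). Plasma drawn at 5, 10, 15, 30 min and 1, 2, 4, 8, 24 h. Proteins removed with 0.2% formic acid/methanol (1:4, v/v) plus acetonitrile, centrifuged, supernatant diluted in 0.4% aqueous formic acid, then measured by LC/MS. Noncompartmental analysis per rat, mean ± SD.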

[3] = MRT in Sprague-Dawley rat plasma at 1 mg/kg, sc by LC/MS analysis; assay type: ADME, organism-based; summary of the method: as §2
[4] = Solubility of the compound in water at 20 mg/ml; assay type: physicochemical; details: buffer
[5] = system: Rattus norvegicus; assay: Inhibition of testosterone levels in CD(SD) rat assessed as plasma testosterone level <0.04 ng/ml at 0.01 nmol/hr, sc administered continuously for 6 days through alzet osmotic pump measured after 6 days by radio-immunoassay; assay type: functional, organism-based
[6] = Plasma concentration in Sprague-Dawley rat at 1 mg/kg, iv after 5 mins by LC/MS analysis; assay type: ADME, organism-based
Summary of the method: (§3)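 Single intravenous 1 mg/kg bolus to SD rats (n=3 per group). Blood sampled at 5, 10, 15, 30 min and 1, 2, 4, 8, 24 h. Plasma deproteinized with 0.2% formic acid/methanol (1:4, v/v) plus acetonitrile, spun 15,000 rpm for 5 min, supernatant treated with 0.4% aqueous formic acid and spun again, then quantified by LC/MS. Noncompartmental parameters per rat, reported as mean ± SD.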

[7] = Tmax in Sprague-Dawley rat plasma at 1 mg/kg, sc by LC/MS analysis; assay type: ADME, organism-based; summary of the method: as §2
[8] = Bioavailability in Sprague-Dawley rat plasma at 1 mg/kg, sc up to 24 hrs by LC/MS analysis; assay type: ADME, organism-based; summary of the method: as §2
[9] = AUC (0 to 24 hrs) in Sprague-Dawley rat plasma at 1 mg/kg, iv up to 24 hrs by LC/MS analysis; assay type: ADME, organism-based; parameters: dose 1 mg/kg, time < 24 hr, route intravenous; summary of the method: as §3
[10] = Cmax in Sprague-Dawley rat plasma at 1 mg/kg, sc by LC/MS analysis; assay type: ADME, organism-based; parameters: dose 1 mg/kg, route subcutaneous; summary of the method: as §2
[11] = Total clearance in Sprague-Dawley rat plasma at 1 mg/kg, iv up to 24 hrs by LC/MS analysis; assay type: ADME, organism-based; summary of the method: as §3
[12] = molecular target: KiSS-1 receptor (Homo sapiens, UniProt Q969F8); assay: Agonist activity at human KISS1R expressed in CHO/dhfr cells assessed as increase in intracellular Ca2+ levels measured for 180 secs by Fluo 3-AM dye based FLIPR assay; assay type: functional, cell-based
Sequence of KiSS-1 receptor (Homo sapiens, UniProt Q969F8) (Q969F8 whole entry): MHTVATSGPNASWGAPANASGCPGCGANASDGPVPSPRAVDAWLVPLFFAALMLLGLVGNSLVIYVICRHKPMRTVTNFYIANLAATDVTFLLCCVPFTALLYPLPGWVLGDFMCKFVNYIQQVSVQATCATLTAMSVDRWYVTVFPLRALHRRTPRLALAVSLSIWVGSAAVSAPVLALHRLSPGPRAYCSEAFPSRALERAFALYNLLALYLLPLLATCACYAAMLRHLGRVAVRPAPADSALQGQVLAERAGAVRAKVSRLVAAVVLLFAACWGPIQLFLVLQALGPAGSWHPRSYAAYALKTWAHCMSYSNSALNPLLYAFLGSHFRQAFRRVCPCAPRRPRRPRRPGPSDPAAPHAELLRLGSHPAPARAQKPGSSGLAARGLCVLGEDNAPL
Summary of the method: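 CHO cells expressing human KISS1R; FLIPR recording of ligand-induced [Ca2+]i rise over time. Maximum response taken and expressed as percent of the response to a maximal concentration of metastin(45-54). EC50 = concentration giving half-maximal mobilization, from nonlinear regression of smoothed data. Reported as ratio to the metastin(45-54) EC50.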

[13] = Volume of distribution in steady state in Sprague-Dawley rat plasma at 1 mg/kg, iv up to 24 hrs by LC/MS analysis; assay type: ADME, organism-based; details: read-out: Vdss; summary of the method: as §3
[14] = molecular target: KiSS-1 receptor (Rattus norvegicus, UniProt Q924U1); assay: Agonist activity at rat KISS1R expressed in CHO/dhfr cells assessed as increase in intracellular Ca2+ levels measured for 180 secs by Fluo 3-AM dye based FLIPR assay; assay type: functional, cell-based
Sequence of KiSS-1 receptor (Rattus norvegicus, UniProt Q924U1) (Q924U1 whole entry): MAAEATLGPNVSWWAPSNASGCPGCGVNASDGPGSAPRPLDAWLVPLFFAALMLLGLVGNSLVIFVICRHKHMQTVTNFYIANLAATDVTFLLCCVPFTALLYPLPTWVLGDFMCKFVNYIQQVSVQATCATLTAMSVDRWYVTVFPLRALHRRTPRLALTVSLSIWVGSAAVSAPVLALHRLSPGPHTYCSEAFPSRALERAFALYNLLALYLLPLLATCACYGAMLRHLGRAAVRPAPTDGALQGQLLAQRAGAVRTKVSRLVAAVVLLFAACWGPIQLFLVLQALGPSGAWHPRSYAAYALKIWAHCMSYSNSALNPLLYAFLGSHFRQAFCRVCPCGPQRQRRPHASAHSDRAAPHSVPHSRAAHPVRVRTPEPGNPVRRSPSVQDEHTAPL

[15] = MRT in Sprague-Dawley rat plasma at 1 mg/kg, iv by LC/MS analysis; assay type: ADME, organism-based; summary of the method: as §3
[16] = system: Rattus norvegicus; assay: Inhibition of testosterone levels in Crl:CD(SD) rat plasma assessed as plasma testosterone level <0.04 ng/ml at 10 pmol/hr, sc administered as continuous dosing through alzet osmotic pump for 1 week by radio-immunoassay; assay type: functional, organism-based; summary of the method: as §1
[17] = Conformational changes of the compound in distilled water assessed as decrease in beta-sheet content at 0.1 mg/ml by preliminary circular dichroism analysis; parameters: scale not given: the % may be the effect or the level left
[18] = system: Rattus norvegicus; assay: Inhibition of testosterone levels in Crl:CD(SD) rat plasma assessed as plasma testosterone level <0.04 ng/ml at 3 pmol/hr, sc administered as continuous dosing through alzet osmotic pump for 1 week by radio-immunoassay; assay type: functional, organism-based; summary of the method: as §1
[19] = Inhibition of testosterone levels in sc dosed Crl:CD(SD) rat plasma assessed as compound dosing causing plasma testosterone level <0.04 ng/ml in all tested animals administered as continuous dosing through alzet osmotic pump for 1 to 4 weeks by radio-immunoassay; assay type: functional
[20] = Solubility of the compound in water up to 500 mg/ml; assay type: physicochemical; details: buffer
[21] = system: Rattus norvegicus; assay: Inhibition of testosterone levels in Crl:CD(SD) rat plasma assessed as plasma testosterone level <0.04 ng/ml at 30 pmol/hr, sc administered as continuous dosing through alzet osmotic pump for 4 weeks by radio-immunoassay; assay type: functional, organism-based; summary of the method: as §1
[22] = system: Rattus norvegicus; assay: Inhibition of testosterone levels in CD(SD) rat assessed as plasma testosterone level <0.04 ng/ml at 0.03 nmol/hr, sc administered continuously for 6 days through alzet osmotic pump measured after 6 days by radio-immunoassay; assay type: functional, organism-based

| SMILES | AUC(0-t) at 24 h [2] | MRT [3] | solubility [4] | concentration at 5 min [6] | Tmax [7] | bioavailability [8] | AUC(0-t) at 24 h [9] | Cmax [10] | clearance [11] | EC50 [12] | Vd [13] | EC50 [14] | MRT [15] | inhibition [1] | inhibition [5] | inhibition [16] | also measured |
| --- | --- | --- | --- | --- | --- | --- | --- | --- | --- | --- | --- | --- | --- | --- | --- | --- | --- |
| CNC(=N)NCCC[C@H](NC(=O)[C@H](CC(C)C)NC(=O)NNC(=O)[C@H](Cc1ccccc1)NC(=O)[C@@H](NC(=O)[C@H](CC(N)=O)NC(=O)[C@@H]1C[C@@H](O)CN1C(=O)[C@@H](Cc1ccc(O)cc1)NC(C)=O)[C@@H](C)O)C(=O)N[C@@H](Cc1c[nH]c2ccccc12)C(N)=O [TAK-448] | 679 ng·h/mL | 72.6 min | Soluble | 2850 ng/mL | 19.8 min | 43.9% | 1550 ng·h/mL | 342 ng/mL | 10.8 mL/min/kg | 5.2 nM | 0.403 L/kg | 36 nM | 37.2 min | Active | Active | Active | Activity [17]: 21.9%; inhibition [18]: Active; MED [19]: 30 pmol/h; solubility [20]: Soluble; inhibition [21]: Active |
| CNC(=N)NCCC[C@H](NC(=O)[C@H](CC(C)C)NC(=O)NNC(=O)[C@H](Cc1ccccc1)NC(=O)[C@@H](NC(=O)[C@H](CC(N)=O)NC(=O)[C@@H]1CCCN1C(=O)[C@@H](Cc1ccc(O)cc1)NC(C)=O)[C@@H](C)O)C(=O)N[C@@H](Cc1c[nH]c2ccccc12)C(N)=O | – | – | – | – | – | – | – | – | – | 0.48 nM | – | 9.3 nM | – | – | Active | – | – |
| CNC(=N)NCCC[C@H](NC(=O)[C@H](CC(C)C)NC(=O)NNC(=O)[C@H](Cc1ccccc1)NC(=O)[C@@H](NC(=O)[C@H](CC(N)=O)NC(=O)CNC(=O)[C@@H](Cc1ccc(O)cc1)NC(C)=O)[C@@H](C)O)C(=O)N[C@@H](Cc1c[nH]c2ccccc12)C(N)=O (Ac-[dY]GNTF[azaGly]L[Arg(Me)]W-NH2) | – | – | Soluble | – | – | – | – | – | – | 5.2 nM | – | 46 nM | – | – | – | – | inhibition [22]: Active |
| CNC(=N)NCCC[C@H](NC(=O)[C@H](CC(C)C)NC(=O)NNC(=O)[C@H](Cc1ccccc1)NC(=O)[C@@H](NC(=O)[C@H](CC(N)=O)NC(=O)[C@H](Cc1c[nH]c2ccccc12)NC(=O)[C@@H](Cc1ccc(O)cc1)NC(C)=O)[C@@H](C)O)C(=O)N[C@@H](Cc1c[nH]c2ccccc12)C(N)=O | – | – | Insoluble | – | – | – | – | – | – | 0.61 nM | – | 4.8 nM | – | – | Active | – | – |

The next lines start with results.

| AUC(0-t) at 24 h [2] | MRT [3] | solubility [4] | concentration at 5 min [6] | Tmax [7] | bioavailability [8] | AUC(0-t) at 24 h [9] | Cmax [10] | clearance [11] | EC50 [12] | Vd [13] | EC50 [14] | MRT [15] | SMILES | inhibition [1] | inhibition [5] | inhibition [16] | also measured |
| --- | --- | --- | --- | --- | --- | --- | --- | --- | --- | --- | --- | --- | --- | --- | --- | --- | --- |
| 1260 ng·h/mL | 65.4 min | Insoluble | 2630 ng/mL | 23.4 min | 94.5% | 1330 ng·h/mL | 703 ng/mL | 12.8 mL/min/kg | 0.47 nM | 0.406 L/kg | 20 nM | 31.8 min | CNC(=N)NCCC[C@H](NC(=O)[C@H](CC(C)C)NC(=O)NNC(=O)[C@H](Cc1cccc(F)c1)NC(=O)[C@@H](NC(=O)[C@H](CC(N)=O)NC(=O)[C@H](CCC(=O)O)NC(=O)[C@@H](Cc1ccc(O)cc1)NC(C)=O)[C@@H](C)O)C(=O)N[C@@H](Cc1c[nH]c2ccccc12)C(N)=O (Ac-[dY]ENT[Phe(3-F)][azaGly]L[Arg(Me)]W-NH2) | Active | Active | Active | – |
| – | – | – | – | – | – | – | – | – | 0.75 nM | – | 8.5 nM | – | CNC(=N)NCCC[C@H](NC(=O)[C@H](CC(C)C)NC(=O)NNC(=O)[C@H](Cc1cccc(F)c1)NC(=O)[C@@H](NC(=O)[C@H](CC(N)=O)NC(=O)[C@@H]1C[C@@H](O)CN1C(=O)[C@@H](Cc1ccc(O)cc1)NC(C)=O)[C@@H](C)O)C(=O)N[C@@H](Cc1c[nH]c2ccccc12)C(N)=O (Ac-[dY][Hyp]NT[Phe(3-F)][azaGly]L[Arg(Me)]W-NH2) | – | Active | – | – |
